Source: ChEMBL document CHEMBL4257474, “Antiproliferative activity of novel isatinyl/indanyl nitrones (INs) as potential spin trapping agents of free radical intermediates” (Medchemcomm, 2018)
Active and inactive are the calls of the source. No cut-off for these calls is given here.

Tests used:
[1] = Antioxidant activity assessed as DPPH free radical scavenging at 6.25 x 10^-6mol/L after 10 mins by UV-vis spectrophotometric analysis relative to control; type: functional
Summary of the method: (§1)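 Ethanolic DPPH was added to the compound in ethanol at the stated concentration, within a five-level series of 1.15 × 10^-6 to 9.10 × 10^-6 mol L^-1. After 10 min in the dark, absorbance was read at 517 nm against absolute ethanol. Scavenging was expressed as RSA% = [(A0 − Ai)/A0] × 100, with A0 the absorbance without compound. BHT served as reference. Triplicate.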

K562 [2] = assay: Antiproliferative activity against human K562 cells after 3 days by MTT assay; type: functional, cell-based
Summary of the method: (§2)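 K562 leukemia cells were seeded at 20000 cells per mL in medium with 10% FBS, penicillin/streptomycin and 2 mM glutamine, at 37 °C and 5% CO2. Compounds were diluted from 40 mM DMSO stocks and applied at 3–200 µM for 3 days. MTT was added for 2 h, then lysis in 50% DMF/20% SDS pH 4.7 for 16 h, and A570 read. Proliferation was expressed as % of untreated cells; IC50 calculated. Three independent experiments in triplicate.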

[3] = Antioxidant activity assessed as DPPH free radical scavenging at 2.45 x 10^-6mol/L after 10 mins by UV-vis spectrophotometric analysis relative to control; type: functional; summary of the method: as §1
[4] = Antioxidant activity assessed as DPPH free radical scavenging at 1.15 x 10^-6mol/L after 10 mins by UV-vis spectrophotometric analysis relative to control; type: functional; summary of the method: as §1
[5] = Antioxidant activity assessed as DPPH free radical scavenging at 9.10 x 10^-6mol/L after 10 mins by UV-vis spectrophotometric analysis relative to control; type: functional; summary of the method: as §1
HOS-TE85 [6] = assay: Antiproliferative activity against human HOSTE85 cells after 3 days by MTT assay; type: functional, cell-based; conditions: HOS-TE85, 72 h
Summary of the method: (§3)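 Osteosarcoma cells were seeded at 4000 per well 6 h before treatment in medium with 10% FBS, penicillin/streptomycin and 2 mM glutamine, at 37 °C and 5% CO2. Compounds came from 40 mM DMSO stocks and were tested at 3–200 µM for 3 days. MTT was added for 2 h and formazan dissolved in 50% DMF/20% SDS pH 4.7 for 16 h. A570 was read versus untreated control; IC50 calculated. Three independent experiments in triplicate.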

[7] = Antioxidant activity assessed as DPPH free radical scavenging after 10 mins by UV-vis spectrophotometric analysis; type: functional
Summary of the method: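 DPPH and test compound mixed in ethanol at five concentrations, 1.15 × 10^-6 to 9.10 × 10^-6 mol L^-1. After 10 min in the dark, absorbance at 517 nm was read against ethanol blank. RSA% = [(A0 − Ai)/A0] × 100. EC50 (concentration giving 50% radical inhibition) was derived from the RSA% values. BHT was the reference over the same range. Triplicate.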

MG-63 [8] = assay: Antiproliferative activity against human MG63 cells after 3 days by MTT assay; type: functional, cell-based; conditions: MG-63, 72 h; summary of the method: as §3
[9] = Antioxidant activity assessed as DPPH free radical scavenging at 4 x 10^-6mol/L after 10 mins by UV-vis spectrophotometric analysis relative to control; type: functional; summary of the method: as §1
K562 [10] = assay: Antiproliferative activity against human K562 cells at 3 to 200 uM after 3 days by MTT assay; type: functional, cell-based; summary of the method: as §2
MG-63 [11] = assay: Antiproliferative activity against human MG63 cells at 3 to 200 uM after 3 days by MTT assay; type: functional, cell-based; summary of the method: as §3
HOS-TE85 [12] = assay: Antiproliferative activity against human HOSTE85 cells at 3 to 200 uM after 3 days by MTT assay; type: functional, cell-based; summary of the method: as §3

| Compound | EC50 [7] | IC50 (K562 [2]; K562, 72 h) | Activity [1] | Activity (K562 [2]) | Activity [3] | Activity [4] | Activity [5] | IC50 (HOS-TE85 [6]) | IC50 (MG-63 [8]) | Activity [9] | Activity (K562 [10]) | Activity (MG-63 [11]) | Activity (HOS-TE85 [12]) |
| --- | --- | --- | --- | --- | --- | --- | --- | --- | --- | --- | --- | --- | --- |
| O=C1Nc2ccccc2/C1=[N+](\[O-])Cc1ccccc1 | 1.8 µM | – | 1.2% | inactive | 1.1% | 1.1% | 78% | 32 µM | 77 µM | 1.2% | – | – | – |
| [O-]/[N+](Cc1ccccc1)=C1/CCc2ccccc21 | 1.2 µM | – | 70% | inactive | 1.2% | 1.1% | 79% | – | – | 1.3% | inactive | inactive | inactive |
| O=C1Nc2ccccc2/C1=[N+](\[O-])c1ccccc1 | 1.3 µM | – | 69% | inactive | 1.2% | 1.1% | 80% | – | – | 1.2% | inactive | inactive | inactive |
| CN1C(=O)/C(=[N+](/[O-])Cc2ccccc2)c2ccccc21 | 0.6 µM | 78 µM | 70% | – | 60% | 1.2% | 79% | – | 77 µM | 68% | – | – | – |

Further molecules by falling EC50 [7], results first:

| EC50 [7] | IC50 (K562 [2]; K562, 72 h) | Compound | Activity [1] | Activity (K562 [2]) | Activity [3] | Activity [4] | Activity [5] | IC50 (HOS-TE85 [6]) | IC50 (MG-63 [8]) | Activity [9] | Activity (K562 [10]) | Activity (MG-63 [11]) | Activity (HOS-TE85 [12]) |
| --- | --- | --- | --- | --- | --- | --- | --- | --- | --- | --- | --- | --- | --- |
| 3.8 µM | – | Cc1cc(C(C)(C)C)c(O)c(C(C)(C)C)c1 [BUTYLATED HYDROXYTOLUENE] | 23% | – | 4.6% | – | 27% | – | – | 11.7% | – | – | – |
| 1.8 µM | – | C/[N+]([O-])=C1\CCc2cc(F)ccc21 | 1.2% | inactive | – | – | 79% | – | – | 1.1% | inactive | inactive | inactive |
| 1.3 µM | – | C/[N+]([O-])=C1\CCc2ccccc21 | 60% | inactive | – | – | 78% | – | – | 1.1% | inactive | inactive | inactive |
| 1.2 µM | – | C/[N+]([O-])=C1\C(=O)Nc2ccc([N+](=O)[O-])cc21 | 72% | inactive | – | – | 79% | 32 µM | – | 1.1% | – | – | – |
| 1 µM | – | O=C1Nc2ccc([N+](=O)[O-])cc2/C1=[N+](\[O-])Cc1ccccc1 | 67% | inactive | – | – | 80% | 32 µM | 77 µM | 60% | – | – | – |
